Assays:
[1] = Ratio of AUC (0 to infinity) in brain to plasma in CD-1 mouse at 25 mg/kg, sc by UPLC analysis; assay type: ADME, organism-based; details: read-out: Ratio AUC
In short: (§1)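 Male CD-1 mice (6–7 weeks, about 30 g) received one dose: 10 mg/kg ip or 25 mg/kg sc, with n = 3 per time point per route. At set times, plasma came from heparinized cardiac-puncture blood. Brain was taken after transcardiac saline perfusion, weighed and flash-frozen. Brain levels were in pmol/mg tissue, plasma in μM. Value is AUCbrain/AUCplasma.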

[2] = Elimination half life in CD-1 mouse plasma at 10 mg/kg, ip by UPLC analysis; assay type: ADME, organism-based; details: read-out: beta t1/2
In short: (§2)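 Male CD-1 mice, 6–7 weeks old, about 30 g, fed and watered ad libitum. Single dose of 10 mg/kg ip or 25 mg/kg sc, given as 100 μL formulation; n = 3 per time point per route. At set times, blood was taken by cardiac puncture with heparinized syringes and spun to plasma. Brains were harvested after transcardiac saline perfusion, weighed and flash-frozen. Brain levels are in pmol/mg tissue.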

Mus musculus [3] = assay: Time at which brain concentration stays above in-vitro Ki for ADAM10 in CD-1 mouse at 25 mg/kg, sc by UPLC analysis; assay type: ADME, organism-based; details: in vivo; in short: as §2
[4] = target: T1, Disintegrin and metalloproteinase domain-containing protein 9 (Homo sapiens) (UniProt Q13443); assay: Inhibition of recombinant human C-terminal His10-tagged ADAM9 (Ala206 to Asp697 residues) expressed in mouse cells using McaPLAQAV-Dpa-RSSSR-NH2 as substrate at 10 uM by fluorescence spectrophotometric method relative to control
T1 sequence (whole entry): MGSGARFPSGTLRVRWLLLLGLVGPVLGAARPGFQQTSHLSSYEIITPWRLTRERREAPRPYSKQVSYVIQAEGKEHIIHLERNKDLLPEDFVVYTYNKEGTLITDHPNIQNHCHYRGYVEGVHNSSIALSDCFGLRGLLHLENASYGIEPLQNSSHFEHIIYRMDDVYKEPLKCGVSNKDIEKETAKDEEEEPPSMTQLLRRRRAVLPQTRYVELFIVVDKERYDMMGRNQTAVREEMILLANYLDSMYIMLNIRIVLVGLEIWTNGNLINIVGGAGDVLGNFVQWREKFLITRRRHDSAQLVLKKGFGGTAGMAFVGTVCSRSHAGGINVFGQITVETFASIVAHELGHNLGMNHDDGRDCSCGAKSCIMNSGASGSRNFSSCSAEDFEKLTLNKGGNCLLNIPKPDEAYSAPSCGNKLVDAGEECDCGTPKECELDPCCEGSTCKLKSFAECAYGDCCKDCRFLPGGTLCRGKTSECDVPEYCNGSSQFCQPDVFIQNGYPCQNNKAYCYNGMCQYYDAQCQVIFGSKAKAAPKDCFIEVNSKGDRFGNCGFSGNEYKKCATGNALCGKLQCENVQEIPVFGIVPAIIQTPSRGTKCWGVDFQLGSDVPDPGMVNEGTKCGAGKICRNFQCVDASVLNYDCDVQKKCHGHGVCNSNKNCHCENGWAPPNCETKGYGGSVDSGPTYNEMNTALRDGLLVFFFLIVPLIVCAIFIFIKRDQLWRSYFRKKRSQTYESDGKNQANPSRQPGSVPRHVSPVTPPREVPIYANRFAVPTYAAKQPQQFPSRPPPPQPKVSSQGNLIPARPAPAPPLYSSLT
In short: (§3)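 Single inhibitor concentration of 10 μM, reported as percent inhibition. Enzymes and substrates as in earlier work, with inhibition run by a previously reported protocol.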

[5] = AUC (0 to last) in CD-1 mouse plasma at 25 mg/kg, sc by UPLC analysis; assay type: ADME, organism-based; parameters: dose 25 mg/kg, route subcutaneous, time 0 - last; in short: as §2
[6] = AUC (0 to infinity) in CD-1 mouse plasma at 25 mg/kg, sc by UPLC analysis; assay type: ADME, organism-based; parameters: dose 25 mg/kg, route subcutaneous, time infinity; in short: as §2
[7] = AUC (0 to infinity) in CD-1 mouse plasma at 10 mg/kg, ip by UPLC analysis; assay type: ADME, organism-based; parameters: dose 10 mg/kg, route intraperitoneal, time infinity; in short: as §2
[8] = AUC (0 to last) in CD-1 mouse brain assessed per mg tissue at 25 mg/kg, sc by UPLC analysis; assay type: ADME, organism-based; details: in vivo; in short: as §2
[9] = Ratio of AUC (0 to infinity) in brain to plasma in CD-1 mouse at 10 mg/kg, ip by UPLC analysis; assay type: ADME, organism-based; details: read-out: Ratio AUC; in short: as §1
[10] = target: Macrophage metalloelastase (Homo sapiens, UniProt P39900); assay: Inhibition of recombinant human MMP12 catalytic domain using Mca-PLGL-DpaAR-NH2 as substrate by fluorescence spectrophotometric method
Sequence of Macrophage metalloelastase (P39900 whole entry, the tested form may be a part): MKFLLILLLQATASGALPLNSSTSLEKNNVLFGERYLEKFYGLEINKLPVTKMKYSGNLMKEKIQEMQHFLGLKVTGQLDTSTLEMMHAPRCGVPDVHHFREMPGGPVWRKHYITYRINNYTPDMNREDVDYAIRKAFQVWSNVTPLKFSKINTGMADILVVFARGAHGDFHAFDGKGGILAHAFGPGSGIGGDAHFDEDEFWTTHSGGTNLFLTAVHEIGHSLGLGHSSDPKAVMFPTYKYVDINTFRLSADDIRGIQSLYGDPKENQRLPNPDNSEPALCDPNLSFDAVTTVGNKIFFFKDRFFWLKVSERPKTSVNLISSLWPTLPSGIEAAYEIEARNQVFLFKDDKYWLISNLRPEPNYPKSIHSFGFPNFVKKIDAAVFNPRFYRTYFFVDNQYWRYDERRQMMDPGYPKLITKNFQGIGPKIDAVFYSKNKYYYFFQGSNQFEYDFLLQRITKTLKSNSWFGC
In short: (§4)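 Enzymes and their substrates were obtained as in earlier work, and inhibition was run by a previously reported protocol. Ki values were measured in triplicate.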

[11] = target: Stromelysin-1 (Homo sapiens) (UniProt P08254); assay: Inhibition of recombinant human MMP3 catalytic domain expressed in Escherichia coli at 10 uM using MOCAc-Arg-Pro-LysPro-Val-Glu-Nva-Trp-Arg-Lys(Dnp)-NH2 as substrate by fluorescence spectrophotometric method relative to control; in short: as §3
Sequence of Stromelysin-1 (Homo sapiens) (P08254 100-477 limits assumed): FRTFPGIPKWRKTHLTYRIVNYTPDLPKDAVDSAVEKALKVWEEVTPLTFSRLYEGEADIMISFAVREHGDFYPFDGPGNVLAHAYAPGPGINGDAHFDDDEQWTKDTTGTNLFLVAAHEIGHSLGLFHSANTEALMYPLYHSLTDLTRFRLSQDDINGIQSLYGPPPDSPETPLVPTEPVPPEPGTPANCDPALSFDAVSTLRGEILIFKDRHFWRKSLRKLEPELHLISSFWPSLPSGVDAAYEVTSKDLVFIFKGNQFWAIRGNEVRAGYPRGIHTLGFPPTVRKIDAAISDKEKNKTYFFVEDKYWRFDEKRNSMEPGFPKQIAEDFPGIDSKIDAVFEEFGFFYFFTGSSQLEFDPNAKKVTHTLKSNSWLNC

[12] = AUC (0 to last) in CD-1 mouse plasma at 10 mg/kg, ip by UPLC analysis; assay type: ADME, organism-based; parameters: dose 10 mg/kg, time 0 - last, route intraperitoneal; in short: as §2
Neutrophil collagenase = Neutrophil collagenase (Homo sapiens, UniProt P22894); assay: Inhibition of recombinant human MMP8 catalytic domain (Phe99 to Gln269 residues) expressed in Escherichia coli using McaKPLGL-Dpa-AR-NH2 as substrate by fluorescence spectrophotometric method; in short: as §4
Sequence of Neutrophil collagenase (P22894 whole entry, the tested form may be a part): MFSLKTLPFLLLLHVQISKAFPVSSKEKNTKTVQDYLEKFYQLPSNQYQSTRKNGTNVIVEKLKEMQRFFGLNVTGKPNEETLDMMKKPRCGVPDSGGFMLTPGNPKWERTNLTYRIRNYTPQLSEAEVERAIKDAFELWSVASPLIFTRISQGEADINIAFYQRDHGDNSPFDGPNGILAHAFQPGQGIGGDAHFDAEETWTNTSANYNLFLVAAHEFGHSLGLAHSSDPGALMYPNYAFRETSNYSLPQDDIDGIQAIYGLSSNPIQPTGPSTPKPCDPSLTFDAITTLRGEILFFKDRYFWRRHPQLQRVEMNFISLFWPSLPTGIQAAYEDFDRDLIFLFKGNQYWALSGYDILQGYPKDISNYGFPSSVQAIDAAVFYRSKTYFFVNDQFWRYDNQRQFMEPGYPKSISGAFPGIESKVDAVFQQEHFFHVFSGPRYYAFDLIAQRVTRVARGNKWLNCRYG

[13] = Elimination half life in CD-1 mouse plasma at 25 mg/kg, sc by UPLC analysis; assay type: ADME, organism-based; details: read-out: beta t1/2; in short: as §2
[14] = target: T2, Disintegrin and metalloproteinase domain-containing protein 10 (Homo sapiens, UniProt O14672); assay: Inhibition of recombinant human C-terminal His10-tagged ADAM10 (Thr214 to Glu672 residues) expressed in baculovirus infected Sf21 cells using McaKPLGL-Dpa-AR-NH2 as substrate by fluorescence spectrophotometric method; in short: as §4
T2 sequence (O14672 whole entry): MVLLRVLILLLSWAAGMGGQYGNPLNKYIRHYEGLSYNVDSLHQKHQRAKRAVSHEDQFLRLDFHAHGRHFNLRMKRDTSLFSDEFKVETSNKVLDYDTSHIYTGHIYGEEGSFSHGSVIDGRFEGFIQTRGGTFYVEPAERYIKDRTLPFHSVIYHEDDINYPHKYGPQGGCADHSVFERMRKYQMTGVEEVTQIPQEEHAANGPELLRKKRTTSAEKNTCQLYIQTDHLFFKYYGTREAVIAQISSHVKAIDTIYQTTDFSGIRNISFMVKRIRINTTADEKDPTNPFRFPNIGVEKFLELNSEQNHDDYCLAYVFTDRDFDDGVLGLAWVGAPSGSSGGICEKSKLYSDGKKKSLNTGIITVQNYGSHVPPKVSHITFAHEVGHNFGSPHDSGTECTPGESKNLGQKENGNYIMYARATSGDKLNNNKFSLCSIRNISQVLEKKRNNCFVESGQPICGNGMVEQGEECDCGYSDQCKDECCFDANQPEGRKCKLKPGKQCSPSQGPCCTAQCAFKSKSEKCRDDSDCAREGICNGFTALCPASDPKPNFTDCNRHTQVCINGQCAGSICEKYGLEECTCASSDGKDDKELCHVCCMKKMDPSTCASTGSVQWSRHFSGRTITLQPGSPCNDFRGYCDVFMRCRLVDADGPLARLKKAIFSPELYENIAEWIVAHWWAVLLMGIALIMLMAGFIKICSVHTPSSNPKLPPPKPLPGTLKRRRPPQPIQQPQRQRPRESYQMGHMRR

Mus musculus [15] = assay: Time at which brain concentration stays above in-vitro Ki for ADAM10 in CD-1 mouse at 10 mg/kg, ip by UPLC analysis; assay type: ADME, organism-based; details: in vivo; in short: as §2

For O=C(NO)[C@H]1C[C@H](OC(=O)N2CCCC2)CC[C@@H]1C(=O)N1CCC(c2ccccc2)CC1, the Kp [1] was 0.0693, the half-life [2] was 5.25 h and the Time (Mus musculus [3]) was 100 min. The inhibition [4] was 15%, the AUC(0-t) [5] was 18.4 µM·h and the AUC(0-inf) [6] was 18.5 µM·h. For the same compound, the AUC(0-inf) [7] was 3.07 µM·h, the AUClast [8] was 51.2 pmol·min and the Kp [9] was 0.0761. The Ki [10] was 270 nM, the inhibition [11] was 2% and the AUC(0-t) [12] was 2.58 µM·h. For the same compound, the Ki (Neutrophil collagenase) was 8700 nM, the half-life [13] was 2.63 h and the Ki [14] was 73 nM. For the same compound, the Time (Mus musculus [15]) was 20 min.

Reference: ChEMBL document CHEMBL4145666, “In Search of Selectivity in Inhibition of ADAM10” (ACS Med Chem Lett, 2018)
